GRK2 aptamer HTS: compounds blocking aptamer binding on GRK2 – biochemical, human GRK2, bead flow cytometry, HTS, primary screen; Beta-adrenergic receptor kinase 1 (Homo sapiens), P25098; FAM-aptamer displacement from GRK2; inhibition of aptamer binding, % at 10 µM; 330,000 compounds, 0.59% hits;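 active = inhibition of aptamer binding above 40%, roughly 3 SD of noise, on plates passing a quality check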;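 note: median bead fluorescence of bound FAM aptamer so fluorescent compounds give negative values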
Scp-1 inhibitor: Scp-1 phosphatase inhibitors, primary screen, biochemical, colorimetric, uHTS; Carboxy-terminal domain RNA polymerase II polypeptide A small phosphatase 1 (Homo …; Recombinant Scp1, phosphopeptide, malachite green phosphate absorbance; inhibition, % at 20 µM; 340,000 compounds, 0.88% hits; AID 493091, 2011;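 active = inhibition above about 50% at 20 µM, limit read from the data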;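 note: plate controls were DMSO wells with enzyme for no effect and wells lacking enzyme for full effect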
Target sequence (Q9GZU7 76-261 limits assumed): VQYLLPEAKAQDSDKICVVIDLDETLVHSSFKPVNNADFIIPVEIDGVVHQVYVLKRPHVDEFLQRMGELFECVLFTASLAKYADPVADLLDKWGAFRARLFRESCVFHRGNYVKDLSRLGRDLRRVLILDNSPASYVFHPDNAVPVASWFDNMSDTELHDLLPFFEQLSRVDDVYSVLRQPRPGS
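Times: enzyme reaction 45 min at room temperature, colour 5 min, stabilisation 30 min. Material: SCP-1 catalytic fragment, aa 76-261. Medium: Acidic Tris acetate buffer with magnesium and detergent. Signal: colorimetric free-phosphate detection, absorbance 630 nm. Read-out basis: % inhibition of SCP-1 phosphate liberation. Reagent: Phosphorylated 17-residue peptide substrate.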
STEP inh: STEP phosphatase inhibitors, primary screen, biochemical, fluorescence intensity, uHTS | Tyrosine-protein phosphatase non-receptor type 5 (Homo sapiens), P54829 | 360,000 compounds, 0.25% hits | inhibition, % at 20 µM | recombinant STEP, OMFP fluorogenic substrate;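 active = inhibition at 20 µM, scaled per plate between control wells, above about 37%, limit read from the data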;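 note: 0% = DMSO with enzyme and substrate and 100% = substrate only without enzyme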
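Also added – OMFP at 25 µM · Test system – STEP tyrosine phosphatase · Technique – FITC-channel fluorescence of OMFP product · Schedule – 20 min at room temperature, dark · Evaluation – control-normalized % inhibition with plate pattern correction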
SUMO1-SIM PPI: modulators of SUMO1 protein-protein interactions, primary screen, biochemical, uHTS; SUMO1 binding to a labelled peptide, TR-FRET, 1 h; inhibition, % at 20 µM; 360,000 compounds, 0.33% hits; Small ubiquitin-related modifier 1 (Homo sapiens), P63165; in the data active = inhibition above about 37%
Target sequence (P63165 whole entry, looked up): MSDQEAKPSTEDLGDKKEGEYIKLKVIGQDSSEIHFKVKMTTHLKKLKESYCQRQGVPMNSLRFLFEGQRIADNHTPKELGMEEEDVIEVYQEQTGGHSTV
DNMT1 inh: human DNMT1 methyltransferase inhibitors, primary screen, biochemical, molecular beacon, fluorescence, HinP1I cleavage, uHTS | 360,000 compounds, 0.83% hits | DNA (cytosine-5)-methyltransferase 1 (Homo sapiens), P26358 | inhibition (reported as % activation of signal), % at 10 µM; in the data active = inhibition above about 50%
LMPTP inh: LMPTP phosphatase inhibitors, primary screen, biochemical, fluorescence intensity, uHTS | Low molecular weight phosphotyrosine protein phosphatase (Homo sapiens), P24666 | recombinant LMPTP-A, OMFP fluorogenic substrate | inhibition, % at 20 µM | 360,000 compounds, 0.22% hits | AID 651560, 2012;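 active = compounds that cut the enzyme signal by at least half of the control window in the single-dose screen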;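 note: plate controls were DMSO wells with enzyme plus substrate for no effect and substrate without enzyme for full effect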
Target sequence (P24666 whole entry, looked up): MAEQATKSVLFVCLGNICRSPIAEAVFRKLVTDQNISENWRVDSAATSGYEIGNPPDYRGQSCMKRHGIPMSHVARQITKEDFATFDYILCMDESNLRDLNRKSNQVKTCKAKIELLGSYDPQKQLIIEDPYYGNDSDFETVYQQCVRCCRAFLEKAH
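Test system: LMPTP-A phosphatase enzyme. Amount: LMPTP-A at 0.625 nM final in the reaction. Reagent: OMFP substrate, 400 µM final. Times: 50 min at room temperature. Signal: endpoint fluorescence intensity from OMFP dephosphorylation. Read-out basis: % inhibition. Benchmarks: no-enzyme and uninhibited controls.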
An asterisk follows results filed as active; / = no result shown. Sampled rows, rich in hits. Any-hit rate of the full collection: about 2.1%.

SMILES	GRK2 aptamer HTS	Scp-1 inhibitor	STEP inh	SUMO1-SIM PPI	DNMT1 inh	LMPTP inh
Cc1ccnc(NS(=O)(=O)c2ccc(NC(=O)Cc3ccc(F)cc3)cc2)n1	1.0	-0.9	-1.5	3.1	4.1	-2.1
CC(=O)Nc1ccc(CNc2nc(NCC3CC3)nc3ccsc23)cc1	/	/	3.7	1.5	-0.3	59.6*
Nc1cccc2c1C(=O)N(CCOc1ccccc1F)C2=O	4.0	56.1*	-2.3	-29.1	-0.5	-1.6
O=C(Nc1ccccn1)c1onc2c1CCCC2	4.0	50.4*	-0.7	-1.5	4.0	1.0
Nc1c(N2CCOCC2)cc(Cl)c2nonc12	2.0	-0.1	15.3	8.8	3.1	-0.5
Oc1ccc(-c2csc(Nc3cccc4ccccc34)n2)cc1O	0.0	11.0	3.2	16.8	17.7	62.0*
CCc1ccc(S(=O)(=O)Nc2cc(SCC(=O)O)c(O)c3ccccc23)cc1	4.0	2.6	2.9	44.7*	16.1	6.0
Cn1c(=O)n(C)c2cc(/C=N/NC(=O)c3cc4cc(Br)ccc4o3)ccc21	17.0	25.9	8.8	60.0*	-10.2	-0.4
C[C@]12c3[nH]c4cc(-c5ccco5)ccc4c3CCN1C(=O)[C@@H](CC(=O)NCCCn1ccnc1)C[C@@H]2C(=O)N1CCOCC1	0.0	1.3	-0.5	-27.0	0.9	-8.1
Nc1ccc2nc(-c3cccc(-c4nc5ccc(N)cc5[nH]4)n3)[nH]c2c1	4.0	-7.7	19.4	25.5	-10.7	9.7
O=C(NCc1ccncc1)c1csc([C@@H]2O[C@H](CO)[C@@H](O)[C@H]2O)n1	/	/	-4.3	-0.1	-0.7	-1.8
COc1ccc(Nc2ccnc3ccccc23)cc1	0.0	-0.5	1.0	-13.7	0.3	56.0*
Cc1nc2ccc(S(=O)(=O)NCC(=O)NCc3ccc(Cl)cc3)cc2s1	1.0	-1.4	-3.0	1.0	3.8	1.6
O=S(=O)(c1ccc(N2CCOCC2)nc1)N1CCOCC1	2.0	-3.8	1.5	2.2	-1.7	0.7
Cc1cc(N2CCN(c3nc(-c4ccccc4)cs3)CC2)c2ccccc2n1	2.0	1.6	4.7	-1.4	-8.4	81.9*
CCC(c1nnc(SCC(=O)Nc2ccc(C(=O)N(C)C)cc2)n1Cc1ccccc1)N(C)C (stereo not given)	0.0	-0.7	-2.7	-33.3	0.7	-7.4
COC(=O)c1ccc2c(c1)C(C)(C)C(/C=C/c1ccccc1O)=[N+]2C	3.0	99.4*	-5.8	-10.9	-17.3	5.6
COc1ccc2cc3[n+](cc2c1O)CCc1cc2c(cc1-3)OCO2	/	/	/	37.8	/	64.3*
Cc1ccc2c(c1C)NC(C(=O)O)C1CC=CC21 (stereo not given)	47.0*	79.5*	20.1	86.5*	103.1*	63.1*
CCCN(C)C1CN(Cc2cn(Cc3ccc(C)cc3)nn2)S(=O)(=O)C1 (stereo not given)	/	/	/	6.4	/	-2.5
O=C1C(=Cc2cn(-c3ccccc3)nc2-c2ccc(OCc3ccc(Cl)cc3)cc2)SC(=S)N1CCS(=O)(=O)O	/	/	8.1	109.8*	-180.9	93.7*
O=C(NCc1cc(C(F)(F)F)ccc1Cl)c1cccc2c1C(=O)c1ccc(N3CCC(N4CCCCC4)CC3)cc1S2(=O)=O	/	/	1.1	64.2*	7.3	21.0
COC(=O)c1ccc(N)c(N=CC2=C(O)CC(C)(C)CC2=O)c1	1.0	-30.4	-0.2	-14.5	-8.3	-0.7
COC(=O)c1ccc(C(=O)Nc2ccc(N)cc2N)cc1	1.0	-9.1	1.4	46.9*	-17.5	6.3

Source: PubChem
